Measurements taken from ChEMBL document CHEMBL1130417 (J Med Chem, 1997).
“And” between values parts separate entries of the source, which are not always exact repeats. Equal entries are not always repeated.

How the values were obtained:
[1] = biological target: Delta-type opioid receptor (Rattus norvegicus, UniProt P33533); assay: Inhibition of radioligand [3H]DADLE binding to rat brain Opioid receptor delta 1
Method in brief: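 Rat brain membranes were labelled with [3H]DADLE (1.7–2.5 nM) for 3–4 h at 25 °C in Tris-HCl pH 7.4 with 100 mM choline chloride, 3 mM MnCl2, protease inhibitor cocktail and 100 nM DAMGO to block μ sites. Nonspecific binding was set with 20 μM levallorphan. Displacement used 8–10 drug concentrations, run twice. IC50 and slope factor came from curve fitting.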

[2] = biological target: Opioid receptors; mu & delta (Rattus norvegicus) (UniProt P33533+P33535); assay: Mu/delta inhibitory ratio of compound determined Rat brain receptors
Mu-type opioid receptor [3] = biological target: Mu-type opioid receptor (Rattus norvegicus, UniProt P33535); assay: Inhibition of radioligand [3H]DAMGO binding to rat brain Opioid receptor mu 1 […]
Method in brief: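 Rat brain membranes were labelled with [3H]DAMGO (1–3 nM) for 4 h at 25 °C in 50 mM Tris-HCl pH 7.4 with protease inhibitor cocktail. Nonspecific binding was set with 20 μM levallorphan. Displacement used 8–10 drug concentrations, run twice, with drug diluted in Tris pH 7.4 containing 1 mg/mL BSA. IC50 and slope factor came from curve fitting.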

[4] = biological target: Delta-type opioid receptor (Mus musculus, UniProt P32300); assay: Agonist activity was evaluated in mouse vas deferens (MVD) preparations at Opioid receptor delta 1; assay type: functional
Method in brief: (§1)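 Vas deferens from male ICR mice (25–40 g) was held in 37 °C oxygenated magnesium-free Krebs bicarbonate under 0.5 g tension. Tissue was field-stimulated at 0.1 Hz with 2-ms supramaximal pulses.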

Mu-type opioid receptor [5] = biological target: Mu-type opioid receptor (Cavia porcellus, UniProt P97266); assay: Agonist activity was evaluated in guinea pig ileum (GPI) preparations at Opioid receptor mu 1; assay type: functional, tissue-based
Method in brief: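 Longitudinal muscle–myenteric plexus strips from male Hartley guinea pig ileum (250–500 g) were held in 37 °C oxygenated Krebs bicarbonate under 1 g tension.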

Cavia porcellus = organism: Cavia porcellus; assay: IC50 ratio on Mu receptor of GPI to the delta receptor MVD
Method in brief: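 The ratio is guinea pig ileum IC50 divided by mouse vas deferens IC50. Both tissues were electrically stimulated at 0.1 Hz, the ileum with 0.4-ms and the vas deferens with 2-ms pulses, and exposed to cumulative agonist doses.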

Mus musculus = organism: Mus musculus; assay: Agonist activity was evaluated in mouse vas deferens (MVD) preparations at opioid delta receptor; assay type: functional; method in brief: as §1

Opioid receptors; mu & delta (Rattus norvegicus), sequence (P33533 whole entry, looked up): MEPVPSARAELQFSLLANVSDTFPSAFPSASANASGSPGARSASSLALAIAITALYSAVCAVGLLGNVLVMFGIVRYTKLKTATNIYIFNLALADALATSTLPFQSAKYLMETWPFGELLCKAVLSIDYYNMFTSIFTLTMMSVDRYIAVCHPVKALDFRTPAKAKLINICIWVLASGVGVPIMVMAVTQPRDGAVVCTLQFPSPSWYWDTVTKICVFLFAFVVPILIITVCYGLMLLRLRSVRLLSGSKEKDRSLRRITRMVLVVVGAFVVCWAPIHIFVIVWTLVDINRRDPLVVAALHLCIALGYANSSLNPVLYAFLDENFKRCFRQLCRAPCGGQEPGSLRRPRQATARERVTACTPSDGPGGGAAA
Opioid receptors; mu & delta (Rattus norvegicus), sequence (P33535 whole entry, looked up): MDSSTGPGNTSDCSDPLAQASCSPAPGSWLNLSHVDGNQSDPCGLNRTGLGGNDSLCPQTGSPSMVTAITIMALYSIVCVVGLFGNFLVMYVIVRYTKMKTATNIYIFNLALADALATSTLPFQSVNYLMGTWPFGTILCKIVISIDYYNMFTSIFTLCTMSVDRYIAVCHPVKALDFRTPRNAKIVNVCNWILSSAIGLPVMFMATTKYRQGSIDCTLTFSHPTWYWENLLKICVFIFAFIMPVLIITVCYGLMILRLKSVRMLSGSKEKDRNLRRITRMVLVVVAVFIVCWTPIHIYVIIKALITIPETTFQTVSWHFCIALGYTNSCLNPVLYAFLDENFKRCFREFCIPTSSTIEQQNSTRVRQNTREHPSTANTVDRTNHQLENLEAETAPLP
Delta-type opioid receptor (Rattus norvegicus, UniProt P33533), sequence (P33533 whole entry): as the sequence (P33533 whole entry, looked up) above
Delta-type opioid receptor (Mus musculus, UniProt P32300), sequence (P32300 whole entry): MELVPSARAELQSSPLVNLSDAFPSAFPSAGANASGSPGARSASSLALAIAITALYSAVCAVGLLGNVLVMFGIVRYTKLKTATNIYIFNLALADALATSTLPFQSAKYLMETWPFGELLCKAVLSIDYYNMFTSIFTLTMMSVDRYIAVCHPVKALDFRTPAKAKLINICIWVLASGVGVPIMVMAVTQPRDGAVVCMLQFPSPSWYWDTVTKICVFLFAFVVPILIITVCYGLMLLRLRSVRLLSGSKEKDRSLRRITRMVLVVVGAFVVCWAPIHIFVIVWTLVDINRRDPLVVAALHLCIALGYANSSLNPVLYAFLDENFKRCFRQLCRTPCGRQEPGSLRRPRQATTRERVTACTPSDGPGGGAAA
Mu-type opioid receptor (Cavia porcellus, UniProt P97266), sequence (P97266 whole entry): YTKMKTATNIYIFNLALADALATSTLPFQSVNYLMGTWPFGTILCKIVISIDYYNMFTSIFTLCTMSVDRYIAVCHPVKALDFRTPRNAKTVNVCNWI
Mu-type opioid receptor (Rattus norvegicus, UniProt P33535), sequence (P33535 whole entry): as the sequence (P33535 whole entry, looked up) above

SMILES | IC50 [1] | Ratio [2] | IC50 (Mu-type opioid receptor [3]) | also measured
C=CCN1C[C@H](C)N([C@@H](c2ccc(C(=O)N(CC)CC)cc2)c2cccc(F)c2)C[C@H]1C | 62.5 nM | > 160 | > 10000 nM | –
C=CCN1C[C@H](C)N([C@@H](c2ccc(C(=O)N(CC)CC)cc2)c2cccc(I)c2)C[C@H]1C | 41.1 nM | 82.2 | 3380 nM | –
C=CCN1C[C@H](C)N([C@H](c2ccc(C(=O)N(CC)CC)cc2)c2cccc(I)c2)C[C@H]1C | 3.91 nM | 314 | 1230 nM | IC50 [4]: 44.2 nM; IC50 (Mu-type opioid receptor [5]): > 3000 nM
C=CCN1C[C@H](C)N([C@@H](c2ccc(C(=O)N(CC)CC)cc2)c2cccc(O)c2)C[C@H]1C | 11.4 nM | – | – | –
C=CCN1C[C@@H](C)N([C@H](c2ccc(C(=O)N(CC)CC)cc2)c2cccc(F)c2)C[C@@H]1C (single isomer, unassigned) | 4.75 nM | > 2110 | > 10000 nM | –
C=CCN1C[C@@H](C)N([C@H](c2ccc(C(=O)N(CC)CC)cc2)c2cccc(O)c2)C[C@@H]1C (single isomer, unassigned) | 1.74 nM | – | – | –
CC(NC(=O)[C@@H](N)Cc1ccc(O)cc1)C(=O)N[C@@H](Cc1ccccc1)C(=O)N[C@@H](CC(=O)O)C(=O)N[C@H](C(=O)N[C@H](C(=O)NCC(N)=O)C(C)C)C(C)C (single isomer, unassigned) [DELTORPHIN C] | – | – | – | IC50 (Mu-type opioid receptor [5]): 15000 nM
C=CCN1C[C@H](C)N([C@H](c2ccc(C(=O)N(CC)CC)cc2)c2cccc(O)c2)C[C@H]1C (stereo in doubt; (+)-1) | 1.49 nM | – | – | –
C=CCN1C[C@H](C)N([C@@H](c2ccccc2)c2ccc(C(=O)N(CC)CC)cc2)C[C@H]1C (stereo in doubt; (+)-22) [listing 1 of 2 here] | 0.94 nM | – | > 2500 nM | IC50 (Mu-type opioid receptor [5]): 8580 nM
C=CCN1C[C@H](C)N([C@@H](c2ccccc2)c2ccc(C(=O)N(CC)CC)cc2)C[C@H]1C (stereo in doubt; (+)-22) [listing 2 of 2 here] | – | > 2660 | – | Ratio (Cavia porcellus): 813
C=CCN1C[C@H](C)N([C@H](c2ccc(C(=O)N(CC)CC)cc2)c2cccc(F)c2)C[C@H]1C (stereo in doubt; (+)-23) [listing 1 of 2 here] | 2.92 nM | – | 1980 nM | IC50 (Mus musculus): 200 nM; IC50 [4]: 9.77 nM and 10.3 nM; IC50 (Mu-type opioid receptor [5]): 2600 nM
C=CCN1C[C@H](C)N([C@H](c2ccc(C(=O)N(CC)CC)cc2)c2cccc(F)c2)C[C@H]1C (stereo in doubt; (+)-23) [listing 2 of 2 here] | – | 677 | – | Ratio (Cavia porcellus): 265
C=CCN1C[C@H](C)N([C@@H](c2ccc(C(=O)N(CC)CC)cc2)c2cccc(OC)c2)C[C@H]1C (stereo in doubt; (+)-25) | – | – | 5710 nM | –
C=CCN1C[C@H](C)N([C@H](c2ccccc2)c2ccc(C(=O)N(CC)CC)cc2)C[C@H]1C (stereo in doubt; (+)-26) [listing 1 of 2 here] | 60 nM | – | > 10000 nM | –
C=CCN1C[C@H](C)N([C@H](c2ccccc2)c2ccc(C(=O)N(CC)CC)cc2)C[C@H]1C (stereo in doubt; (+)-26) [listing 2 of 2 here] | – | > 167 | – | –
C=CCN1C[C@H](C)N([C@H](c2ccc(C(=O)N(CC)CC)cc2)c2cccc(O)c2)C[C@H]1C (stereo in doubt; (-)-1) | 58.3 nM | – | – | –
C=CCN1C[C@H](C)N([C@@H](c2ccccc2)c2ccc(C(=O)N(CC)CC)cc2)C[C@H]1C (stereo in doubt; (-)-22) [listing 1 of 2 here] | 852 nM | – | > 10000 nM | –
C=CCN1C[C@H](C)N([C@@H](c2ccccc2)c2ccc(C(=O)N(CC)CC)cc2)C[C@H]1C (stereo in doubt; (-)-22) [listing 2 of 2 here] | – | > 11.7 | – | –
C=CCN1C[C@H](C)N([C@H](c2ccc(C(=O)N(CC)CC)cc2)c2cccc(F)c2)C[C@H]1C (stereo in doubt; (-)-23) [listing 1 of 2 here] | 1380 nM | – | > 10000 nM | –
C=CCN1C[C@H](C)N([C@H](c2ccc(C(=O)N(CC)CC)cc2)c2cccc(F)c2)C[C@H]1C (stereo in doubt; (-)-23) [listing 2 of 2 here] | – | > 7.3 | – | –
C=CCN1C[C@H](C)N([C@@H](c2ccc(C(=O)N(CC)CC)cc2)c2cccc(OC)c2)C[C@H]1C (stereo in doubt; (-)-25) | – | – | 9140 nM | IC50 (Mu-type opioid receptor [5]): 1520 nM
C=CCN1C[C@H](C)N([C@H](c2ccccc2)c2ccc(C(=O)N(CC)CC)cc2)C[C@H]1C (stereo in doubt; (-)-26) [listing 1 of 2 here] | 9.22 nM | – | 8450 nM | IC50 [4]: 126 nM; IC50 (Mu-type opioid receptor [5]): 1780 nM
C=CCN1C[C@H](C)N([C@H](c2ccccc2)c2ccc(C(=O)N(CC)CC)cc2)C[C@H]1C (stereo in doubt; (-)-26) [listing 2 of 2 here] | – | > 916 | – | –
